SMILES strings stand for the structures.

Assay [1] concerns the target T1, Gonadotropin-releasing hormone receptor (Rattus norvegicus) (UniProt P30969).
T1 sequence (whole entry): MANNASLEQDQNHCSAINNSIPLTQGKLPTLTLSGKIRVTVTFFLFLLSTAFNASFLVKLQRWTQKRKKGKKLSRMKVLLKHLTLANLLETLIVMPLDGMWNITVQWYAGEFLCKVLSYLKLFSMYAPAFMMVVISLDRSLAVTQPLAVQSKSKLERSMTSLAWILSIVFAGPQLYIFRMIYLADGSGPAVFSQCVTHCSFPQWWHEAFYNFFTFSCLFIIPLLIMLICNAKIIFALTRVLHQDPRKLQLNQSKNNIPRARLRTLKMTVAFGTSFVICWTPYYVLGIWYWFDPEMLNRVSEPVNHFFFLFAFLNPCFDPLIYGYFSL
In words: In vitro inhibition of LH release was determined in rat pituitary cells at a dose of 0.3 ug of analogue and 1 ng of LHRH. It is filed as functional, cell-based. The settings on record: Pituitary gland cell. An outline of the steps: (§1)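 Anterior pituitaries from female Sprague-Dawley rats (240-260 g, 18 rats) were minced and dispersed in Gey's solution with trypsin, DNase I and LBBI. Cells were plated in DMEM with 0.45% glucose, 25 mM HEPES, serum, T and 100 nM dexamethasone at about 3.0 × 10^5 cells/mL and cultured 4 days at 37 °C in 8% CO2. Cells were then exposed to antagonist plus 1 ng LHRH in Gey's solution with 0.3% glucose for 2 h. LH in the medium was measured by RIA as ng/mL of RP-3.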

Assay [2] has as its target T1, Gonadotropin-releasing hormone receptor (Rattus norvegicus). Description: In vitro inhibition of LH release was determined in rat pituitary cells at a dose of 0.1 ug of analogue and 1 ng of LHRH. The settings on record: Pituitary gland cell. The assay is classed as functional, cell-based. In short, it runs like this: as §1
For assay [3] the target is unchanged. In words: In vitro inhibition of LH release in rat pituitary cells at a dose of 1 ug of analogue and 1 ng of LHRH. The settings on record: Pituitary gland cell. The assay is classed as functional, cell-based. In short, it runs like this:
as §1

Assay [4] has the same target. Description: In vitro inhibition of LH release was determined in rat pituitary cells at a dose of 0.03 ug of analogue and 1 ng of LHRH. The assay is classed as functional, cell-based. The settings on record: Pituitary gland cell. An outline of the steps: as §1
The target is the same in assay [5]. Description: In vitro antagonistic activity against LH release in rat pituitary cells for control. It is filed as functional, cell-based. The conditions noted are these: Pituitary gland cell. In short, it runs like this:
as §1

The subject of assay [6] is Rattus norvegicus. In words: In vivo anti-ovulatory activity (AOA) against LHRH was determined at a dose of 1000 ug in 9 rats. It is filed as functional. An outline of the steps:
(§2)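 Female 4-day cycling rats received a single subcutaneous injection of analog in corn oil between 12 and 12:30 p.m. Ova were counted on estrus. Activity is given as the number of ovulating rats over the total rats at each dose.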

In assay [7] the test system is Rattus norvegicus. In words: In vivo anti-ovulatory activity (AOA) against LHRH was determined at a dose of 100 ug in 6 rats. It is filed as functional. An outline of the steps:
as §2

The species entered for assay [8] is Rattus norvegicus. Description: In vitro inhibition of LH release in rat pituitary cells at a dose of 1 ng LHRH in absence of the compound. More on the design: unit: ng/mL. The assay is classed as functional, Pituitary gland cell. An outline of the steps: as §1

On to `CCNC(=O)[C@@H]1CCCN1C(=O)[C@H](CCCN=C(N)N)NC(=O)[C@H](CC(C)C)NC(=O)[C@@H](Cc1ccc2ccccc2c1)NC(=O)[C@H](Cc1ccc(O)cc1)NC(=O)[C@H](CO)NC(=O)[C@@H](Cc1ccc2ccccc2c1)NC(C)=O`, for which the Activity turned out to be 4 in assay [1]; 5 in assay [2]; 3 in assay [3]; 45 in assay [4]; 3.2 in assay [5]; 153 in the assay filed under Rattus norvegicus [8]. Further, the AOA in the assay with Rattus norvegicus [6] was determined as 2; with Rattus norvegicus [7] it was 6.

The record behind these values is ChEMBL document CHEMBL1128487, “Reduced-size antagonists of luteinizing hormone-releasing hormone active in vitro” (1995).
